In brackets after ≈: the same amount, converted by molar mass. Where two headings read alike, the source gives them in different places.
What was measured:
[1] = test system: Influenza A/H3N2 A/HK/7/87; experiment: CPE reduction assay in MDCK cells; assay type: cell-based; conditions: Influenza A virus
[2] = test system: Aspergillus fumigatus (NCIM 2081); experiment: Agar disk diffusion, inhibition zone; assay type: cell-based; conditions: 100 µg/8 mm disc, triplicate, mean ± SD
[3] = test system: Aspergillus fumigatus (NCIM 2081); experiment: MIC, broth microdilution; assay type: cell-based; conditions: NCIM2081, read-out: Minimum inhibitory concentration (MIC), AF
Outline: (§1)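 Antifungal MICs by CLSI broth microdilution in Sabouraud liquid medium. Test compounds and standard drugs are serially diluted two-fold from 512 to 0.25. The fungal broth culture is grown 24 h at 35 °C to a 0.5 McFarland turbidity, then adjusted with sterile solution to the final inoculum.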

[4] = test system: Salmonella typhimurium (NCIM-2501); experiment: Agar disk diffusion, inhibition zone; assay type: cell-based; conditions: 100 µg/8 mm disc, triplicate, mean ± SD
[5] = test system: Aspergillus niger (NCIM 2191); experiment: Agar disk diffusion, inhibition zone; assay type: cell-based; conditions: 100 µg/8 mm disc, triplicate, mean ± SD
Outline: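 For the fungal strain, discs soaked in test compound solution (DMSO stock diluted with distilled water) sat on seeded Mueller-Hinton agar. Clotrimazole was the reference. Incubation ran 48 h at 35 °C, in triplicate. Zone of growth inhibition recorded in mm as the mean diameter around each disc.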

[6] = test system: Yellow Fever virus; experiment: microbe, parasite or virus in culture; assay type: cell-based; conditions: Yellow fever virus, Vero, read-out: Antiviral EC50, Yellow Fever virus
[7] = test system: Madin Darby canine kidney (MDCK) cells; conditions: dog
[8] = test system: Cryptococcus neoformans (ATCC 9011); experiment: MIC, broth microdilution; assay type: cell-based; conditions: ATCC9011, read-out: Minimum inhibitory concentration (MIC), CN
Outline: as §1

[9] = test system: Coxsackie virus B4; experiment: CPE reduction assay in Vero cells; assay type: cell-based; conditions: Enterovirus B, read-out: Antiviral EC50, Coxsackie virus B4
[10] = test system: Pseudomonas aeruginosa (MCCB 0035); experiment: Agar disk diffusion, inhibition zone; assay type: cell-based; conditions: 100 µg/8 mm disc, triplicate, mean ± SD
[11] = test system: Candida albicans (NCIM 2087); experiment: Agar disk diffusion, inhibition zone; assay type: cell-based; conditions: 100 µg/8 mm disc, triplicate, mean ± SD
[12] = test system: Adeno virus-2; experiment: CPE reduction assay in HEL cells; assay type: cell-based; conditions: read-out: Antiviral EC50, Adeno virus-2
[13] = test system: Human embryonic lung (HEL) cells; conditions: HEL cell cultures; microscopically detectable alteration of normal cell morphology
[14] = test system: Streptococcus pneumonia (ATCC 49619); experiment: Agar disk diffusion, inhibition zone; assay type: cell-based; conditions: 100 µg/8 mm disc, triplicate, mean ± SD
[15] = test system: Candida albicans (NCIM 2087); experiment: MIC, broth microdilution; assay type: cell-based; conditions: NCIM2087, read-out: Minimum inhibitory concentration (MIC), CA
Outline: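 CLSI broth microdilution in Sabouraud liquid medium, with test compound two-fold serially diluted from 512 to 0.25. Fungal broth culture grown 24 h at 35 °C to 0.5 McFarland turbidity, then adjusted with sterile solution to a final […] inoculum. MIC expressed in µg/mL.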

[16] = test system: Bacillus cereus (NCIM-2458); experiment: MIC, broth microdilution; assay type: cell-based; conditions: NCIM2458, read-out: Minimum inhibitory concentration (MIC), BC
Outline: (§2)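 Broth microdilution per CLSI in Mueller-Hinton broth, using two-fold serial dilutions of test compound and reference drugs from 512 to 0.25. Bacterial broth cultures were grown 2-6 h to 0.5 McFarland turbidity, then diluted with sterile solution to the final inoculum. MIC is reported in µg/mL.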

[17] = test system: Influenza A/H1N1 A/Ned/378/05; experiment: CPE reduction assay in MDCK cells; assay type: cell-based; conditions: Influenza A virus
[18] = test system: Escherichia coli (ATCC 8739); experiment: MIC, broth microdilution; assay type: cell-based; conditions: ATCC8739, read-out: Minimum inhibitory concentration (MIC), EC
Outline: as §2

[19] = test system: Cryptococcus neoformans (ATCC 9011); experiment: Agar disk diffusion, inhibition zone; assay type: cell-based; conditions: 100 µg/8 mm disc, triplicate, mean ± SD
[20] = test system: Reovirus-1; experiment: CPE reduction assay in Vero cells; assay type: cell-based; conditions: read-out: Antiviral EC50, Reovirus-1
[21] = test system: Punta Toro virus; experiment: CPE reduction assay in Vero cells; assay type: cell-based; conditions: read-out: Antiviral EC50, Punta Toro virus
[22] = test system: Staphylococcus aureus (ATCC 29213); experiment: Agar disk diffusion, inhibition zone; assay type: cell-based; conditions: 100 µg/8 mm disc, triplicate, mean ± SD
Outline: (§3)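 Agar disk diffusion on Mueller-Hinton agar plates seeded with a standard bacterial suspension. Test compound stock in DMSO, diluted with distilled water; 8 mm sterile filter-paper discs soaked in the solution. Ampicillin was the reference. Plates incubated at 35 °C for 24 h, in triplicate. Read-out is the average inhibition-zone diameter (mm) around each disc.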

[23] = test system: Human Coronavirus (229E); experiment: CPE reduction assay in HEL cells; assay type: cell-based; conditions: read-out: Antiviral EC50, Human Coronavirus (229E)
[24] = test system: Vaccinia virus; experiment: microbe, parasite or virus in culture; assay type: cell-based; conditions: Orthopoxvirus vaccinia, HEL, read-out: Antiviral EC50, Vaccinia virus
[25] = test system: Vero cells; conditions: Vero cell cultures; microscopically detectable alteration of normal cell morphology
[26] = test system: Influenza B B/Ned/537/05; experiment: CPE reduction assay in MDCK cells; assay type: cell-based; conditions: Influenza B virus, read-out: Antiviral EC50, Influenza B B/Ned/537/05, MTS
[27] = test system: Para-influenza-3 virus; experiment: CPE reduction assay in Vero cells; assay type: cell-based, Parainfluenza-3 virus; conditions: Vero, read-out: Antiviral EC50, Para-influenza-3 virus
[28] = test system: Sindbis virus; experiment: CPE reduction assay in Vero cells; assay type: cell-based; conditions: read-out: Antiviral EC50, Sindbis virus
[29] = test system: Bacillus cereus (NCIM-2458); experiment: Agar disk diffusion, inhibition zone; assay type: cell-based; conditions: 100 µg/8 mm disc, triplicate, mean ± SD
[30] = test system: Staphylococcus aureus (ATCC 29213); experiment: MIC, broth microdilution; assay type: cell-based; conditions: ATCC29213, read-out: Minimum inhibitory concentration (MIC), SA
Outline: (§4)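 Antibacterial MICs by CLSI broth microdilution in Mueller-Hinton broth. Test compounds and standard drugs are serially diluted two-fold from 512 to 0.25. The bacterial broth culture is grown 2-6 h to a 0.5 McFarland turbidity, then adjusted with sterile solution to the final inoculum.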

[31] = test system: MT4 cells; conditions: MT4 cell cultures; colorimetric MTT cell viability assay
[32] = test system: Lactobacillus casei (NCIM-2651); experiment: Agar disk diffusion, inhibition zone; assay type: cell-based; conditions: 100 µg/8 mm disc, triplicate, mean ± SD
[33] = test system: Pseudomonas aeruginosa (MCCB 0035); experiment: MIC, broth microdilution; assay type: cell-based; conditions: read-out: Minimum inhibitory concentration (MIC), PA
Outline: as §2

[34] = test system: Escherichia coli (ATCC 8739); experiment: Agar disk diffusion, inhibition zone; assay type: cell-based; conditions: 100 µg/8 mm disc, triplicate, mean ± SD
Outline: as §3

[35] = test system: Klebsiella aerogenes (NCIM-2098); experiment: MIC, broth microdilution; assay type: cell-based; conditions: NCIM2098, read-out: Minimum inhibitory concentration (MIC), KA
Outline: as §4

[36] = test system: Aspergillus niger (NCIM 2191); experiment: MIC, broth microdilution; assay type: cell-based; conditions: NCIM2191, read-out: Minimum inhibitory concentration (MIC), AN
Outline: as §1

[37] = test system: Klebsiella aerogenes (NCIM-2098); experiment: Agar disk diffusion, inhibition zone; assay type: cell-based; conditions: 100 µg/8 mm disc, triplicate, mean ± SD
[38] = read-out: Antiviral EC50, Influenza A/H3N2 A/HK/7/87, MTS
[39] = read-out: Antiviral EC50, Influenza A/H3N2 A/HK/7/87, visual CPE score
[40] = read-out: Antiviral EC50, Influenza A/H1N1 A/Ned/378/05, MTS
[41] = read-out: Antiviral EC50, Influenza A/H1N1 A/Ned/378/05, visual CPE score

| Compound | EC50 [1, 38] [µM] | EC50 [1, 39] [µM] | Diameter of growth inhibition zone, AF [2] [mm] | MIC [3] [µg/mL] | Diameter of growth inhibition zone, ST [4] [mm] | Diameter of growth inhibition zone, AN [5] [mm] | EC50 [6] [µM] | Cytotoxicity, Minimum cytotoxic conc. [7] [µM] | MIC [8] [µg/mL] | EC50 [9] [µM] | Diameter of growth inhibition zone, PA [10] [mm] | Diameter of growth inhibition zone, CA [11] [mm] | EC50 [12] [µM] | Minimum cytotoxic conc. [13] [µM] | Diameter of growth inhibition zone, SP [14] [mm] | MIC [15] [µg/mL] | MIC [16] [µg/mL] | EC50 [17, 40] [µM] | EC50 [17, 41] [µM] | MIC [18] [µg/mL] | other results |
| --- | --- | --- | --- | --- | --- | --- | --- | --- | --- | --- | --- | --- | --- | --- | --- | --- | --- | --- | --- | --- | --- |
| Cc1ccc(S(=O)(=O)N2C(=O)CSC2c2ccccc2O)cc1 (stereo not drawn) [5k, 2-(2-Hydroxyphenyl)-3-[(4-methylphenyl)sulfonyl]-1,3-thiazolidin-4-one] | > 100 | > 100 | 13 ± 1.5 | 32 (≈ 91.6 µM) | 10 ± 0.8 | 15 ± 0.93 | > 100 | >100 | 64 (≈ 183 µM) | > 100 | 17.5 ± 0.6 | 16 ± 0.32 | > 100 | >100 | 08 ± 0.3 | 16 (≈ 45.8 µM) | 64 (≈ 183 µM) | > 100 | > 100 | 32 (≈ 91.6 µM) | Diameter of growth inhibition zone, CN [19]: 11 ± 1.2 mm; EC50 [20]: > 100 µM; EC50 [21]: > 100 µM; Diameter of growth inhibition zone, SA [22]: 16 ± 0.32 mm; EC50 [23]: > 100 µM; EC50 [24]: > 100 µM; Minimum cytotoxic conc. [25]: >100 µM; EC50 [26]: > 100 µM; EC50 [27]: > 100 µM; EC50 [28]: > 100 µM; Diameter of growth inhibition zone, BC [29]: 10 ± 0.3 mm; MIC [30]: 64 µg/mL (≈ 183 µM); Minimum cytotoxic conc. [31]: >125 µM; Diameter of growth inhibition zone, LC [32]: 10 ± 1.25 mm; MIC [33]: 32 µg/mL (≈ 91.6 µM); Diameter of growth inhibition zone, EC [34]: 18.8 ± 0.9 mm; MIC [35]: 32 µg/mL (≈ 91.6 µM); MIC [36]: 32 µg/mL (≈ 91.6 µM); Diameter of growth inhibition zone, KA [37]: 12 ± 0.48 mm |
| Cc1ccc(S(=O)(=O)N2C(=O)CSC2c2ccc(O)cc2)cc1 (stereo not drawn) [5m, 2-(4-Hydroxyphenyl)-3-[(4-methylphenyl)sulfonyl]-1,3-thiazolidin-4-one] | > 100 | > 100 | 10 ± 1.2 | 128 (≈ 366 µM) | 12 ± 0.4 | 13 ± 0.6 | > 100 | >100 | 64 (≈ 183 µM) | > 100 | 15.2 ± 0.96 | 15 ± 0.35 | > 100 | >100 | 12 ± 2.1 | 32 (≈ 91.6 µM) | 64 (≈ 183 µM) | > 100 | > 100 | 16 (≈ 45.8 µM) | Diameter of growth inhibition zone, CN [19]: 13 ± 1.4 mm; EC50 [20]: > 100 µM; EC50 [21]: > 100 µM; Diameter of growth inhibition zone, SA [22]: 13 ± 0.63 mm; EC50 [23]: > 100 µM; EC50 [24]: > 100 µM; Minimum cytotoxic conc. [25]: >100 µM; EC50 [26]: > 100 µM; EC50 [27]: > 100 µM; EC50 [28]: > 100 µM; Diameter of growth inhibition zone, BC [29]: 10 ± 0.6 mm; MIC [30]: 32 µg/mL (≈ 91.6 µM); Minimum cytotoxic conc. [31]: >125 µM; Diameter of growth inhibition zone, LC [32]: 14 ± 0.64 mm; MIC [33]: 16 µg/mL (≈ 45.8 µM); Diameter of growth inhibition zone, EC [34]: 15.9 ± 0.23 mm; MIC [35]: 64 µg/mL (≈ 183 µM); MIC [36]: 64 µg/mL (≈ 183 µM); Diameter of growth inhibition zone, KA [37]: 10 ± 0.4 mm |
| Cc1ccc(S(=O)(=O)N2C(=O)CSC2c2ccccc2[N+](=O)[O-])cc1 (stereo not drawn) [5o, 3-[(4-Methylphenyl)sulfonyl]-2-(2-nitrophenyl)-1,3-thiazolidin-4-one] | > 100 | > 100 | 18 ± 0.9 | 16 (≈ 42.3 µM) | 10 ± 0.8 | 19 ± 1.5 | > 100 | >100 | 2 (≈ 5.28 µM) | > 100 | 15 ± 1.1 | 20 ± 1.1 | > 100 | >100 | 10 ± 1.5 | 8 (≈ 21.1 µM) | 64 (≈ 169 µM) | > 100 | > 100 | 16 (≈ 42.3 µM) | Diameter of growth inhibition zone, CN [19]: 19 ± 1.2 mm; EC50 [20]: > 100 µM; EC50 [21]: > 100 µM; Diameter of growth inhibition zone, SA [22]: 15 ± 1.5 mm; EC50 [23]: > 100 µM; EC50 [24]: > 100 µM; Minimum cytotoxic conc. [25]: >100 µM; EC50 [26]: > 100 µM; EC50 [27]: > 100 µM; EC50 [28]: > 100 µM; Diameter of growth inhibition zone, BC [29]: 10 ± 0.6 mm; MIC [30]: 16 µg/mL (≈ 42.3 µM); Minimum cytotoxic conc. [31]: >125 µM; Diameter of growth inhibition zone, LC [32]: 12 ± 0.66 mm; MIC [33]: 32 µg/mL (≈ 84.6 µM); Diameter of growth inhibition zone, EC [34]: 16 ± 0.9 mm; MIC [35]: 32 µg/mL (≈ 84.6 µM); MIC [36]: 16 µg/mL (≈ 42.3 µM); Diameter of growth inhibition zone, KA [37]: 12 ± 0.34 mm |
